PAFAH1B2 FP inh = PAFAH1B2 enzyme inhibitors, primary screen, biochemical, fluorescence polarization, human. hit rate 1.2% among 340,000. Platelet-activating factor acetylhydrolase IB subunit alpha2 (Homo sapiens), P68402. recombinant PAFAH1B2, FP-rhodamine activity probe. inhibition, % at 3.39 µM;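 active = inhibition above the mean of all tested compounds plus 3 SD, cut at about 24% in these data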
PAFAH1B3 FP inh = PAFAH1B3 enzyme inhibitors, primary screen, biochemical, fluorescence polarization, human | recombinant PAFAH1B3, FP-rhodamine probe | Platelet-activating factor acetylhydrolase IB subunit alpha1 (Homo sapiens), Q15102 | hit rate 0.28% among 340,000 | inhibition, % at 3.39 µM;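 active = inhibition above the screen-wide average of all tested compounds plus 3 SD, cut at about 25% in these data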
Target sequence (Q15102 whole entry, looked up): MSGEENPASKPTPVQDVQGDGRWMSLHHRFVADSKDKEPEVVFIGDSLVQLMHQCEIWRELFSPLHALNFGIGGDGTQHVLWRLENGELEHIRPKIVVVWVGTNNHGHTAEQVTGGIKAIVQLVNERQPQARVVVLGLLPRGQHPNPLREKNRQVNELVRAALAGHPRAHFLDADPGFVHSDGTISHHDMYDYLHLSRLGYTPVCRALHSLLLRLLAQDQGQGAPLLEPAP
PAFAH2 inh = PAFAH2 enzyme inhibitors, primary screen, biochemical, fluorescence polarization, human | Platelet-activating factor acetylhydrolase 2, cytoplasmic (Homo sapiens), Q99487 | recombinant PAFAH2, FP-rhodamine activity probe | inhibition, % at 3.39 µM | hit rate 0.99% among 340,000;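 active = inhibition above the mean over all tested compounds plus 3 SD, cut at about 30% in these data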;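 note: inhibitors block probe labeling of enzyme so polarization drops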
pPAFAH inh = pPAFAH enzyme inhibitors, primary screen, biochemical, fluorescence polarization, human | AID 463082, 2010 | recombinant pPAFAH, FP-rhodamine probe fluorescence polarization | inhibition, % at 3.39 µM | hit rate 1.5% among 330,000 | Platelet-activating factor acetylhydrolase (Homo sapiens), Q13093;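 active = inhibition above the mean inhibition across the screen plus 3 SD, cut at about 25% in these data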;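 note: inhibitors block binding of the rhodamine activity-based probe so polarization drops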
Target sequence (Q13093 whole entry, looked up): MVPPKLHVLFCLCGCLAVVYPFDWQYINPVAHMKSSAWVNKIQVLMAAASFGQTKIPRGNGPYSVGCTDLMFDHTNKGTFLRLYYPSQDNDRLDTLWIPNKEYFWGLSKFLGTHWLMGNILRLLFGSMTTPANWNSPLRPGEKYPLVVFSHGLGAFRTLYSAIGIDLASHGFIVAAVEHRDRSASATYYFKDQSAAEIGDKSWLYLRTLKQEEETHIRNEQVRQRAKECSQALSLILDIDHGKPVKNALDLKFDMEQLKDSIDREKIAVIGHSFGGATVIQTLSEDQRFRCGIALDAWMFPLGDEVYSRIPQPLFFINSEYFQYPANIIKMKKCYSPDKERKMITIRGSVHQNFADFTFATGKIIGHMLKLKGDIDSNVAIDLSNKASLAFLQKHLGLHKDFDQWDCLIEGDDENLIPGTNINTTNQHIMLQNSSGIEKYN
RBBP9 inhibitor = human RBBP9 inhibitors, primary screen, biochemical, fluorescence polarization, FP-Rh probe, HTS | recombinant RBBP9 | inhibition, % at 7.94 µM | hit rate 0.2% among 220,000;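 active = inhibition above the campaign mean of all tested compounds plus 3 SD, cut at about 14% in these data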
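Test system – recombinant human RBBP9 · Input – RBBP9 2.5 µM in dispensing solution, pre-mixing · Medium – Tris buffer pH 8.0, NaCl, Pluronic · Schedule – preincubation 30 min plus labeling 45 min at 25 °C · Measured by – fluorescence polarization · Measure – % inhibition · Controls – DMSO and no-protein wells · Replicates – one well per compound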
Numbers stand for hits; 0 = inactive; - = not tested or not shown. The list is not random: actives were taken first. Their share in the collection is about 2.7%.

SMILES | PAFAH1B2 FP inh | PAFAH1B3 FP inh | PAFAH2 inh | pPAFAH inh | RBBP9 inhibitor
O=C(NCCc1ccccc1)c1nnc(CS(=O)(=O)c2ccccc2)o1 | 0 | 0 | 0 | 28 | -
COc1ccc(NS(=O)(=O)c2cccc(NC(=O)CCC(=O)c3cccs3)c2)cc1 | 0 | 0 | 0 | 33 | 0
CC(C)(C)c1ccc(OCC(=O)N2CCN(c3ncccn3)CC2)cc1 | 0 | 0 | 0 | 26 | -
CSc1nc2cc(Oc3cccc(Cl)c3Cl)c(Cl)cc2[nH]1 | 0 | 0 | 0 | 0 | 0
CCN(CC)C(=O)c1cccc(NC(=O)C2CCN(C(=O)c3cccs3)CC2)c1 | 0 | 0 | 0 | 0 | -
CC(O)c1nc2ccccc2n1CCCc1ccccc1 (stereo unspecified) | 0 | 0 | 0 | 34 | -
COCCNC(=O)c1cc(C(=O)CC(C)C)c[nH]1 | 0 | 0 | 0 | 0 | 0
CC(=O)c1c(C)oc2ccc(NS(=O)(=O)c3ccc(C)cc3)cc12 | 0 | 0 | 0 | 0 | -
CCCC(C(=O)NC1CCCC1)N(CC1CCCO1)C(=O)CNS(=O)(=O)c1ccccc1 (stereo unspecified) | 0 | 0 | 0 | 0 | -
COc1ccc(NC(=O)COC(=O)C2C3CC4OC(=O)C2C4C3)cc1 (stereo unspecified) | 0 | 0 | 0 | 0 | -
CC(C)N(C(=O)CSc1nc2ccccc2n1Cc1ccccc1)C(C)C | 0 | 0 | 0 | 0 | 0
O=C(O)c1cccc(N2C(=O)CSC2c2ccccc2)c1 (stereo unspecified) | 27.4 | 0 | 0 | 0 | -
CC(=O)Nc1ccc(S(=O)(=O)c2ccc(C)cc2)cc1 | 25 | 0 | 0 | 0 | 0
COc1cc(/C=N/NS(=O)(=O)c2ccc(C(C)(C)C)cc2)cc([N+](=O)[O-])c1O | 33 | 0 | 0 | 0 | 0
Cc1ccc(NS(=O)(=O)c2ccc(NC(=O)c3ccccc3C(=O)O)cc2)cc1C | - | - | - | 26 | -
O=C(COC(=O)CCC1CCCC1)Nc1ccc(Cl)cc1F | 0 | 0 | 0 | 27 | 0
Cc1ccc(NC(=O)COC(=O)CC2CCCC2)cc1Cl | 0 | 0 | 68 | 0 | 0
CN(C(=O)CSc1nc(-c2ccc(C(C)(C)C)cc2)c(C#N)c(=O)[nH]1)C1CCCCC1 | 31 | 0 | 0 | 0 | -
COc1cc(C(=O)ON=C2C(C)=CC(=O)C=C2C)cc(OC)c1OC | 0 | 0 | 83 | 0 | 0
CCCCOc1ccc(/C=C/C(=O)NC2=Nc3ccccc3NC(C)=C2C(=O)OCC)cc1OC | 0 | 0 | 0 | 0 | 0
C=CCNC(=O)CSCc1ccc(Br)cc1 | 26.8 | 0 | 0 | 0 | 0
COc1ccc(N2CCN(C(=O)c3ccc(NS(=O)(=O)c4cccc(F)c4)cc3)CC2)cc1 | 0 | 0 | 0 | 0 | 0
Cc1ccc(NC(=O)CNC(=O)c2ccc(OC(F)F)cc2)cc1S(=O)(=O)N1CCCCCC1 | 0 | 0 | 0 | - | -
CC(C)c1ccc(C(=O)COC(=O)C(O)c2ccccc2)cc1 (stereo unspecified) | 0 | 0 | 0 | 29 | -
COc1cccc(CC(=O)Nc2cc(S(=O)(=O)N3CCOCC3)ccc2N2CCOCC2)c1 | 0 | 0 | 0 | 0 | 0
SMILES | PAFAH1B2 FP inh | PAFAH1B3 FP inh | PAFAH2 inh | pPAFAH inh | RBBP9 inhibitor
O=C1NN(c2ccccc2)C(=O)/C1=C/c1ccc(-c2ccc(Cl)c(C(=O)O)c2)o1 | 0 | 0 | 0 | - | 0
O=C(COC(=O)c1ccccc1O)NCCC1=CCCCC1 | 0 | 0 | 0 | 0 | 0
O=C(NCCc1ccc(C(F)(F)F)cc1)C1CCC(=O)N(CCc2cccc(F)c2)C1 (stereo unspecified) | 0 | 0 | 0 | 0 | -
Oc1c(Cl)cc(Cl)cc1Sc1cc(Cl)cc(Cl)c1O | - | - | - | 77 | 0
O=C(NCC(c1cccs1)N1CCOCC1)c1ccccc1NS(=O)(=O)c1cccc([N+](=O)[O-])c1 (stereo unspecified) | 0 | 0 | 0 | 0 | 0
COc1cc(/C=N/N(C)S(=O)(=O)c2ccc(C)cc2)cc([N+](=O)[O-])c1O | 36 | 0 | 0 | 0 | 0
CCc1nnc(NC(=O)C2Cc3ccccc3CN2S(=O)(=O)CC)s1 (stereo unspecified) | 0 | 0 | 0 | 0 | 0
O=C(Cc1ccc(S(=O)(=O)N2CCOCC2)s1)Nc1cc(Cl)ccc1Cl | 0 | 0 | 41.2 | 27.6 | -
Cc1cccc(NCC(=O)N/N=C/c2ccc(Br)cc2)c1 | 0 | 0 | 0 | 0 | 0
Cc1ccc(CSCCNS(=O)(=O)c2ccc([N+](=O)[O-])cc2)cc1 | 25.0 | 0 | 0 | 0 | -
CN(C)/C=C/c1onc(-c2c(Cl)cccc2Cl)c1C#N | 0 | 0 | 0 | 0 | 0
C=CCOC(=O)C1=C[C@H](c2csc3ccccc23)C[C@H](OCc2ccc(CO)cc2)O1 | 0 | 0 | 0 | 0 | -
Cc1c(N/C(=N/S(=O)(=O)c2ccccc2)c2ccc(Cl)cc2)c(=O)n(-c2ccccc2)n1C | 0 | 0 | 0 | 0 | 0
COc1cc(OC)cc(C(=O)N[C@H](C(=O)OCC(=O)Nc2ccc3c(c2)OCO3)C(C)C)c1 | 0 | 0 | 0 | 0 | -
CCCCn1c(NC(=O)c2ccccc2Cl)c(C#N)c2nc3ccccc3nc21 | 36 | 60 | 37 | 27 | 0
CSc1nnc(C2CCN(CC(=O)Nc3ccccc3N3CCOCC3)CC2)n1C | 0 | 0 | 0 | 0 | -
O=C(Nc1ccc2nc(-c3ccco3)c(-c3ccco3)nc2c1)N1CCCCCC1 | - | - | - | 69 | 0
O=C1c2ccccc2C(=O)C2OC12 (stereo unspecified) | - | - | - | 0 | -
Cc1cccc(-c2c3c(=O)n(C)c(=O)n(C)c3cn2C2CCCCC2)c1 | 0 | 0 | 0 | 0 | 0
O=C(OCc1cn(-c2ccc(Cl)c(Cl)c2)nn1)c1ccccc1 | 0 | 0 | 78.5 | 0 | 0
C=CCn1c(C)nc2c(sc3nc4c(cc32)COC(C)(C)C4)c1=O | 0 | 0 | 0 | 0 | 0
O=C(COC(=O)c1ccc(O)cc1)Nc1ccc(Cl)cc1 | - | - | - | 27 | 0
COc1ccc(C(=O)Nc2ccc(S(=O)(=O)Nc3ncccn3)cc2)cc1OC | 0 | 0 | 0 | 0 | 0
CC(Oc1ccccc1)C(=O)OCC(=O)NC(=O)NC1CCCCC1 (stereo unspecified) | 0 | 0 | 0 | 0 | -
CC1=NOC2(C1)N(C)c1ccccc1C2(C)C (stereo unspecified) | 0 | 0 | 0 | 0 | 0
O=C1CS/C(=N\C(=O)N2c3ccccc3Sc3ccccc32)N1 | 25.3 | 0 | 0 | 26.3 | 0
Cc1ccc2ccccc2c1Cn1c(-n2ccnc2)nc2c1c(=O)n(C)c(=O)n2C | 0 | 0 | 0 | 0 | 0
CN(C(=O)COC(=O)C12CC3CC(CC(Cl)(C3)C1)C2)C1(C#N)CCCCC1 | 24.3 | 0 | 0 | 0 | -
COc1ccc(OCc2cccc(C(=O)NN)c2)cc1 | 0 | 0 | 0 | 0 | 0
O=C(CSc1nc2ccccc2c(=O)[nH]1)Nc1ccc(N2CCOCC2)c(Cl)c1 | 0 | 0 | 0 | 0 | -
